Laboratory results as given in article PMC8542630 (Cell chemical biology, 2021).

Experiments:
GFP-Sc-Dyn [1] = biological target: T1, GFP-Sc-Dyn (Saccharomyces cerevisiae, UniProt P36022); test: Microtubule gliding assay; assay type: biochemical, S. cerevisiae; settings: 25 μM compound
Sc-Dyn-lyso = biological target: T2, Sc-Dyn-lyso (Saccharomyces cerevisiae, UniProt P36022); test: Microscale thermophoresis; assay type: binding, S. cerevisiae
T2 sequence (P36022 1758-2992 limits assumed): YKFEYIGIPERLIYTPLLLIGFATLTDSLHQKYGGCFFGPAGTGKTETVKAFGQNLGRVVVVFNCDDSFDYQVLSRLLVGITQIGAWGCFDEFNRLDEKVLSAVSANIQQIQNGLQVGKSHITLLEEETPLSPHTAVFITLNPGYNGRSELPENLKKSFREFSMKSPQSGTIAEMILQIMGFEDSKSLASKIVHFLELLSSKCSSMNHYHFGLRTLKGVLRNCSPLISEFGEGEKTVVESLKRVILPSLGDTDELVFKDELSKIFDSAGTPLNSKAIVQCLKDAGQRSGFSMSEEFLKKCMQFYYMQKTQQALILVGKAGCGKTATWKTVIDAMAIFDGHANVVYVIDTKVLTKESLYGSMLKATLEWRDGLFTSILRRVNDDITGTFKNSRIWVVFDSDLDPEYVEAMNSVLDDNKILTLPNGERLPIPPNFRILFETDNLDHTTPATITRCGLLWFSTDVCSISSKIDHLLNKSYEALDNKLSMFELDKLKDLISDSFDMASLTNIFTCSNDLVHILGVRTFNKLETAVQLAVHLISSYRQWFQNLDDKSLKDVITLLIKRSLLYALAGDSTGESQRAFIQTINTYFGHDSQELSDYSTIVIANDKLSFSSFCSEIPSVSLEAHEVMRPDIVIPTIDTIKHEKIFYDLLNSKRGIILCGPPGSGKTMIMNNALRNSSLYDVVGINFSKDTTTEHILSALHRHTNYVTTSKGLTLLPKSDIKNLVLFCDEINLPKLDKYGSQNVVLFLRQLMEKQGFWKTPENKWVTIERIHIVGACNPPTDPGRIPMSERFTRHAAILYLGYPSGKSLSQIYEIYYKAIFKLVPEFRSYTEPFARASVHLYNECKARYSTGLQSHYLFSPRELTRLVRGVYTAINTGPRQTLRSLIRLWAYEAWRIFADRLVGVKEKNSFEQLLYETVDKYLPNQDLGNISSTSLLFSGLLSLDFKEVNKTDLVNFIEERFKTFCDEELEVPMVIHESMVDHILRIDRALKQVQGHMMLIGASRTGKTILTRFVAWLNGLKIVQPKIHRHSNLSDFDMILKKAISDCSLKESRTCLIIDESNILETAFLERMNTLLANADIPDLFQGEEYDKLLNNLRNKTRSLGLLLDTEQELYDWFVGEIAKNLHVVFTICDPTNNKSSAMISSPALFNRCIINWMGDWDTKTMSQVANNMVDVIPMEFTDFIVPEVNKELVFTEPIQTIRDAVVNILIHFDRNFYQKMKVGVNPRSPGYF
T2 sequence (P36022 3301-4092 limits assumed): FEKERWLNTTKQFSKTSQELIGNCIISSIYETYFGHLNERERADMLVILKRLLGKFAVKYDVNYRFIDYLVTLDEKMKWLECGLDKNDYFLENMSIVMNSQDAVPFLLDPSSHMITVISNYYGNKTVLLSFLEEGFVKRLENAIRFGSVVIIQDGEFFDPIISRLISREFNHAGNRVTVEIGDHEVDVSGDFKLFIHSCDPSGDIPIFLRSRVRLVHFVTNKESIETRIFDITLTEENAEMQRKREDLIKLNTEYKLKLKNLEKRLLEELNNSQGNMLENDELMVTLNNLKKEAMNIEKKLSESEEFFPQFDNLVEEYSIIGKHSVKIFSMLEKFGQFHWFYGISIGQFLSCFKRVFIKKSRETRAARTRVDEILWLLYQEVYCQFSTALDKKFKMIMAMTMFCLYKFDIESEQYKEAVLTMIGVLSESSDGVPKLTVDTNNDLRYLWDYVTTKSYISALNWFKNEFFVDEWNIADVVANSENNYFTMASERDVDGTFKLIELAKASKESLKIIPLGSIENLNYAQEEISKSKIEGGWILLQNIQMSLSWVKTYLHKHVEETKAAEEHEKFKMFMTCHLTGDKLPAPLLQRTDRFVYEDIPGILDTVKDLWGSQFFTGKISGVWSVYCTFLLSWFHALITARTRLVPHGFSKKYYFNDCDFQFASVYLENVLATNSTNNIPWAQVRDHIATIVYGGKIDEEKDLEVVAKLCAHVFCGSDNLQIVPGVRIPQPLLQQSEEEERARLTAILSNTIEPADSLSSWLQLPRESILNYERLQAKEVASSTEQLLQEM

[2] = biological target: GFP-Sc-Dyn V2391S/M2732S (AAA3_V-S/AAA4_M-S) (Saccharomyces cerevisiae, UniProt P36022, M2732S/V2391S); test: Microscale thermophoresis; assay type: binding
Sequence of GFP-Sc-Dyn V2391S/M2732S (AAA3_V-S/AAA4_M-S) (P36022 1219-4092 V2391S/M2732S): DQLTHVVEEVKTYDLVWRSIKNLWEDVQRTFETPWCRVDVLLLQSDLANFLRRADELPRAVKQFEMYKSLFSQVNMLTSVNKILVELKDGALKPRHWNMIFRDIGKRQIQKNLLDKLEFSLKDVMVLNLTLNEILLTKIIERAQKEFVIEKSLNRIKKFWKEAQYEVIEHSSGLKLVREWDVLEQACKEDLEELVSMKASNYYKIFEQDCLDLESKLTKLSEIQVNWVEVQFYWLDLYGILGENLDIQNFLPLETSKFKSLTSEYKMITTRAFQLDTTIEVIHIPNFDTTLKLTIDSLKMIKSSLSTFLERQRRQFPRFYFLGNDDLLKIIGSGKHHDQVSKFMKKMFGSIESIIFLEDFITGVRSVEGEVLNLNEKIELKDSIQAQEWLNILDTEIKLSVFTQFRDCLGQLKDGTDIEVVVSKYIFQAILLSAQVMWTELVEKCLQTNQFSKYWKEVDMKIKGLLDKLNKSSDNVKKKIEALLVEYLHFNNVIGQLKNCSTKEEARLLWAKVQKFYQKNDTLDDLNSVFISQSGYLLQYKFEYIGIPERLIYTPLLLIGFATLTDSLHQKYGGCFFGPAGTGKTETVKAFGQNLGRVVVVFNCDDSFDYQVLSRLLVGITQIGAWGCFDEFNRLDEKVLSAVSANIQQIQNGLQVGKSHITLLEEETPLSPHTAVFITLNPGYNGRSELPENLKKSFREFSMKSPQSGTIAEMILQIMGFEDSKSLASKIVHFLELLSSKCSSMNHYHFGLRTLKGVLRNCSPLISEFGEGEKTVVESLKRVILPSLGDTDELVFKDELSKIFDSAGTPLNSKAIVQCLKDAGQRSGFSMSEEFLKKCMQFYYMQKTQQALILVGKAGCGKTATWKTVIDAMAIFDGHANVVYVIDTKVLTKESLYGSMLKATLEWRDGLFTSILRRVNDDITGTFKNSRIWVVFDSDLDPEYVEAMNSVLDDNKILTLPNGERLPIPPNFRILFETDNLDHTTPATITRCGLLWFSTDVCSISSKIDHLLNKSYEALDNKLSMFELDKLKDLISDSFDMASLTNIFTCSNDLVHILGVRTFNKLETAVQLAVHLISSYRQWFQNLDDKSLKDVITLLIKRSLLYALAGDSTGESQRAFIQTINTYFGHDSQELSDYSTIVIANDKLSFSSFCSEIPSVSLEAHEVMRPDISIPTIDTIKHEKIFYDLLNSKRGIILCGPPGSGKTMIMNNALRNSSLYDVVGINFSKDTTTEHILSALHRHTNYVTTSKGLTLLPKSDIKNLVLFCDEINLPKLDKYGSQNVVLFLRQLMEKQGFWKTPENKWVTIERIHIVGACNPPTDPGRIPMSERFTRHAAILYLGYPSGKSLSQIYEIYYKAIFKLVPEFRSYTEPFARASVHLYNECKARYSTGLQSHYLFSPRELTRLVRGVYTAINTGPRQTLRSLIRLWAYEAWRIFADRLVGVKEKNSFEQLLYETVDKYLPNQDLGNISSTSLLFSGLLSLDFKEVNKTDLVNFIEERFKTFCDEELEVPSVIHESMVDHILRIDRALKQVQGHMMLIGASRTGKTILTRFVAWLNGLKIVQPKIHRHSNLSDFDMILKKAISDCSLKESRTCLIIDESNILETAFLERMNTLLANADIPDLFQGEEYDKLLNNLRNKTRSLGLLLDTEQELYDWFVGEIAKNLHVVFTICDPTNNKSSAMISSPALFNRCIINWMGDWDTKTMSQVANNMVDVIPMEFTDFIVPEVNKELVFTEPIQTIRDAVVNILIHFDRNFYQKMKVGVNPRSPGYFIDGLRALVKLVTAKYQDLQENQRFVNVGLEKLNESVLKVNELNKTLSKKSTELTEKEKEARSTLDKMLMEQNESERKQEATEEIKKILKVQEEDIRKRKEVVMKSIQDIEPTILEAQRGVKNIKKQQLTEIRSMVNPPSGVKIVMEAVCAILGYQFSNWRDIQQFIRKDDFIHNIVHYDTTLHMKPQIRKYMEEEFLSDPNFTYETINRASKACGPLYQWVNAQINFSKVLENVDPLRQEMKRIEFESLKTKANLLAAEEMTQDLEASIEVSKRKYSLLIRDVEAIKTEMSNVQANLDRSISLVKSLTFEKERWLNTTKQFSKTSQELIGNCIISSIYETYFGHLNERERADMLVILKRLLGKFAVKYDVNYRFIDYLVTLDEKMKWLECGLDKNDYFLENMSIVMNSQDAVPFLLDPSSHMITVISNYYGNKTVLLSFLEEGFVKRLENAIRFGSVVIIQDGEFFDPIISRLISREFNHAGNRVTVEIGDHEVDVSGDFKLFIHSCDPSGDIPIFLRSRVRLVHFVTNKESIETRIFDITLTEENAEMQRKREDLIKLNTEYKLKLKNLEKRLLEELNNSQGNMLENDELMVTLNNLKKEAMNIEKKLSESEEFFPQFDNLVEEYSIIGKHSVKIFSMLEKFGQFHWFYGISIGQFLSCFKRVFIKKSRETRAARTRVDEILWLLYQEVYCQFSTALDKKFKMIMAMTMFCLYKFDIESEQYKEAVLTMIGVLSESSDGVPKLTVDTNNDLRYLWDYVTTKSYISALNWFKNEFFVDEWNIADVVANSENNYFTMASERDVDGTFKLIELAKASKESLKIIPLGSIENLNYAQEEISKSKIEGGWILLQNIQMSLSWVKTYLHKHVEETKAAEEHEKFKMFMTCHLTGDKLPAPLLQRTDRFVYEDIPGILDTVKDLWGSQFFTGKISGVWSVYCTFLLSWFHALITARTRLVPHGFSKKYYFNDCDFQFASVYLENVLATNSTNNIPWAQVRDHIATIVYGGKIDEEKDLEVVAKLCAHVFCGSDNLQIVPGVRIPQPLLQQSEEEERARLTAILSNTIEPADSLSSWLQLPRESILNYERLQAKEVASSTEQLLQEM

GFP-Sc-Dyn [3] = biological target: T1, GFP-Sc-Dyn; test: Microscale thermophoresis; assay type: binding, S. cerevisiae; settings: for FNorm, GFP-Sc-Dyn (MST) / ΔFNorm, GFP-Sc-Dyn (MST): mean ± SD; for FNorm, GFP-Sc-Dyn (MST): n=3; for ΔFNorm, GFP-Sc-Dyn (MST): absence of AMPPNP, n=5
Dm-spastin = Dm-spastin (Drosophila melanogaster, UniProt Q8I0P1, DEL311-372); test: NADH-coupled steady-state ATPase assay, Dm-spastin; assay type: biochemical, D. melanogaster
[4] = biological target: GFP-Sc-Dyn AAA3 E/Q (E2488Q) (Saccharomyces cerevisiae, UniProt P36022, E2488Q); test: NADH-coupled steady-state ATPase assay, GFP-Sc-Dyn AAA3 E/Q mutant; assay type: biochemical, S. cerevisiae
Sequence of GFP-Sc-Dyn AAA3 E/Q (E2488Q) (Saccharomyces cerevisiae, UniProt P36022, E2488Q) (P36022 1219-4092 E2488Q): as the sequence (P36022 1219-4092 V2391S/M2732S) above, with S1173V, E1270Q, S1514M counted along it

[5] = biological target: GFP-Sc-Dyn AAA3 E/Q (E2488Q); test: as above; assay type: biochemical, S. cerevisiae; settings: 1 mM MgATP, n=3
GFP-Sc-Dyn [6] = biological target: T1, GFP-Sc-Dyn; test: NADH-coupled steady-state ATPase assay, GFP-Sc-Dyn basal ATPase; assay type: biochemical, S. cerevisiae
Hs-dynein 1 = Hs-dynein 1 (Homo sapiens, UniProt Q14204); test: Radioactive ATPase assay, basal ATPase activity of Hs-dynein 1; assay type: biochemical
Outline: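 Hs-dynein 1 motor construct (N-terminal His6, aa 1320–4646) at 30 nM, without microtubules. Radioactive ATPase reaction ran for 45 min with test compound. Percent inhibition was obtained by normalising the ATPase rate with compound to DMSO control.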

[7] = 1% DMSO, 1 mM Mg-ATP, mean ± SD

T1 sequence (P36022 1219-4092): as the sequence (P36022 1219-4092 V2391S/M2732S) above, with S1173V, S1514M counted along it

N#Cc1c(C2(c3ccc(Cl)cc3)CC2)nn2c(=O)c(Oc3cccc(Br)c3)c[nH]c12 [compound 20, 6-(3-bromophenoxy)-2-[1-(4-chlorophenyl)cyclopropyl]-7-oxo-4H-pyrazolo[1,5-a]pyrimidine-3-carbonitrile]
Time until most microtubules become immotile (GFP-Sc-Dyn [1]): ≤ 30 min | Microtubule gliding velocity, 30 minutes after treatment (GFP-Sc-Dyn [1]; [7]): 3 ± 5 | Microtubule gliding velocity, immediately after treatment (GFP-Sc-Dyn [1]; [7]): 35 ± 19 | EC50 (Sc-Dyn-lyso): 22 ± 5.3 µM | EC50 [2]: > 100 µM | FNorm, GFP-Sc-Dyn (MST) (GFP-Sc-Dyn [3]; 12.5 μM compound, AMPPNP 100 μM): 0.8 ± 2 | FNorm, GFP-Sc-Dyn (MST) (GFP-Sc-Dyn [3]; 12.5 μM compound, AMPPNP 1 mM): 1.9 ± 1.2 | ΔFNorm, GFP-Sc-Dyn (MST) (GFP-Sc-Dyn [3]; 12.5 μM compound): 3.0 ± 5.0 | FNorm, GFP-Sc-Dyn (MST) (GFP-Sc-Dyn [3]; 25 μM compound, AMPPNP 100 μM): 2.4 ± 2.3 | FNorm, GFP-Sc-Dyn (MST) (GFP-Sc-Dyn [3]; 25 μM compound, AMPPNP 1 mM): 0.1 ± 1 | ΔFNorm, GFP-Sc-Dyn (MST) (GFP-Sc-Dyn [3]; 25 μM compound): 6.7 ± 5.2 | ΔFNorm lower than that of the WT control (GFP-Sc-Dyn [3]; 50 μM compound 20, AMPPNP 1 mM): ~ 93% | FNorm, GFP-Sc-Dyn (MST) (GFP-Sc-Dyn [3]; 50 μM compound, AMPPNP 100 μM): 9.3 ± 2.3 | FNorm, GFP-Sc-Dyn (MST) (GFP-Sc-Dyn [3]; 50 μM compound, AMPPNP 1 mM): 1.2 ± 2 | ΔFNorm, GFP-Sc-Dyn (MST) (GFP-Sc-Dyn [3]; 50 μM compound): 16 ± 2.8 | EC50 (GFP-Sc-Dyn [3]; EC50, binding to GFP-Sc-Dyn (MST), mean ± 95% CI, n=9, Figures 5D-E): 70 ± 31 µM | EC50 (GFP-Sc-Dyn [3]; EC50, binding to WT GFP-Sc-Dyn (MST), mean ± 95% CI, n=4, Figure 5N, compared with V2391S/M2732S mutant): 36 ± 7.8 µM | Hill slope, binding to GFP-Sc-Dyn (MST) (GFP-Sc-Dyn [3]; mean ± 95% CI, n=9): 1.7 ± 0.6 | Reduction of ATPase activity, Dm-spastin (Dm-spastin; 20 μM, 1 mM MgATP): < 25% | Percent steady-state ATPase activity, Dm-spastin (Dm-spastin; compound 20 μM, mean ± SD, n=3): 88 ± 4.4% | IC50 [4]: 8.2 ± 1.4 µM | IC50 fold lower than that of GFP-Sc-Dyn, AAA3 E/Q mutant [5]: ~ 2 fold | IC50 (GFP-Sc-Dyn [6]): 14 ± 1 µM | IC50 (Hs-dynein 1): 12 ± 9.3 µM | Inhibition of Hs-dynein 1 basal ATPase activity (in words) (Hs-dynein 1; compounds tested at 20 μM, 1 mM MgATP, no microtubules, n=2): most active
